The test system of data set [1] is BrdU+ cells in the hippocampal dentate gyrus. Nature of the data set: In vivo neurogenesis. The conditions noted are these: for proneurogenic activity (BrdU+ cells in dentate gyrus), in words: 10 μM solution infused ICV, 12 μL/day, 7 days, live mice. Also on record: species or system C57BL/J6 mice. In a few lines: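 Adult (12-week-old) wild-type C57BL/J6 mice, 4 per compound. Test compound solutions (10–0.01 μM) delivered by osmotic minipump into the left lateral ventricle at 12 μL/day for 7 days; the vehicle was artificial CSF. BrdU+ cells counted in SGZ/dentate gyrus of the contralateral hemisphere, every fifth 40 μm section, normalized to dentate volume. Mean ± SEM.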

A further data set addresses histamine H2 receptor (Homo sapiens, UniProt P25021). Description: Histamine H2 competition binding assay. Conditions: for Histamine H2 binding (% displacement @ 10 μM): displacement of [125I]aminopotentidine (0.1 nM) with 10 μM drug.
Another data set concerns the target hERG channel (Homo sapiens, UniProt Q12809).
For data set [2], the system named is embryonic, weaning or adult mice. Conditions: mouse, in vivo; cited from earlier work.
In a further data set the test system is neurogenesis. The conditions noted are these: cited from earlier work.
In data set [3] the test system is BrdU+ cells in the hippocampal dentate gyrus. Conditions: cited from earlier work.
Another data set has as its system neural precursor cells. The conditions noted are these: time-course experiments; cited from earlier work.
The test system of data set [4] is neurogenesis in the dentate gyrus. The conditions noted are these: rats, cited from earlier work.
The test system of data set [5] is dentate gyrus in mice deficient in the npas3 gene. The conditions noted are these: cited from earlier work.
For data set [6] the following is noted: mouse, in vivo, cited from earlier work.
For another data set, the system named is HeLa cells. Nature of the data set: Cell viability assay. The class given is cell-based.

“Also recorded” adds a separate entry of the source.

histamine H2 receptor, sequence (P25021 whole entry): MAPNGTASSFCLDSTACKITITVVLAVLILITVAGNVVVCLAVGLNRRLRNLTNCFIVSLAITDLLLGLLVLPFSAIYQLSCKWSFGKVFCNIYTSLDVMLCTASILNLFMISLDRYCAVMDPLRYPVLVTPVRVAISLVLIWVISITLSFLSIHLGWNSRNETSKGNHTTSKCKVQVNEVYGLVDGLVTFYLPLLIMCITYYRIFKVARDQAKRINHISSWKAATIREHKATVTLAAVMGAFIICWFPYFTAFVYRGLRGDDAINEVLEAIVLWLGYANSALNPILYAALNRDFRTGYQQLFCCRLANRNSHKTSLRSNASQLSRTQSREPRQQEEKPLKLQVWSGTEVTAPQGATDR
hERG channel, sequence (Q12809 whole entry): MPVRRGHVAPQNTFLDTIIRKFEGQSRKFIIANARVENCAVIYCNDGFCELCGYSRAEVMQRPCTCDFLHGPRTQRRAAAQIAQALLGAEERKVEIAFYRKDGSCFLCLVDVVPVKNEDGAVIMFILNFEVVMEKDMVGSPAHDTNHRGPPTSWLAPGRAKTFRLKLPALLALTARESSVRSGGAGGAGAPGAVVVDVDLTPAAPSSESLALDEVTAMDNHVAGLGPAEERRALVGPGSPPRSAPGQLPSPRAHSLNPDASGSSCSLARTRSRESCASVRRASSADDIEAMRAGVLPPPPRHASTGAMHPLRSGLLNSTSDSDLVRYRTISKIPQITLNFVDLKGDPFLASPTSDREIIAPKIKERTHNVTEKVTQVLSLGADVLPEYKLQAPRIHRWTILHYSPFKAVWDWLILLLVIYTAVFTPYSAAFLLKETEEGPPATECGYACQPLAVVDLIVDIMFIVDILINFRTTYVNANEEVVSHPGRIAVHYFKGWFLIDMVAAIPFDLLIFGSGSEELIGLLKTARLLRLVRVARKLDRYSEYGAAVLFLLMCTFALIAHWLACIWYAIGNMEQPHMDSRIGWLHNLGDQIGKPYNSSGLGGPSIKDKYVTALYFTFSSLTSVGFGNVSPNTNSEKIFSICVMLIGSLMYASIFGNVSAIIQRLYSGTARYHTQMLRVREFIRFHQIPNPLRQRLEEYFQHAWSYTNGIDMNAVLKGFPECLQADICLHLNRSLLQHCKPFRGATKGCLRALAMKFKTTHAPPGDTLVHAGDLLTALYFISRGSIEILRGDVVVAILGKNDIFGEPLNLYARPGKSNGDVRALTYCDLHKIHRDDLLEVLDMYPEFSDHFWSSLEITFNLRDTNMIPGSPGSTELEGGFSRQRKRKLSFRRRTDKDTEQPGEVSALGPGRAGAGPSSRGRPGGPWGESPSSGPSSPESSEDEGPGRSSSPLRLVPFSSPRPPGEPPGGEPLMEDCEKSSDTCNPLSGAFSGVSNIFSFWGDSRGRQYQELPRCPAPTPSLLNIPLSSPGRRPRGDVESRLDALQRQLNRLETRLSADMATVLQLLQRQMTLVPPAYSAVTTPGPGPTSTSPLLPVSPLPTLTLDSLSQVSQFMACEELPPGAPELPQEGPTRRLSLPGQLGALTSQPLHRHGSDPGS

Regarding `COc1ccc(NCC(O)Cn2c3ccc(Br)cc3c3cc(Br)ccc32)cc1` (centres unmarked) [Compound 8], in data set [1], the “proneurogenic activity (BrdU+ cells in dentate gyrus), in words” value (“proneurogenic activity” for short) is reported as “well tolerated; also recorded: highly active”.

With `[N-]=[N+]=Nc1cccc(NCC(O)Cn2c3ccc(Br)cc3c3cc(Br)ccc32)c1` (centres unmarked) [Compound 22], in data set [1], the “proneurogenic activity” value is “substantially decreased activity”.

For `[N-]=[N+]=Nc1ccc(NCC(O)Cn2c3ccc(Br)cc3c3cc(Br)ccc32)cc1` (centres unmarked) [Compound 23], the “proneurogenic activity” value in data set [1] was “highly active”.

Regarding `FC(CNc1ccccc1)Cn1c2ccc(Br)cc2c2cc(Br)ccc21` (centres unmarked) [Compound 52], in data set [1], the “proneurogenic activity” value was “gains little from fluorination”.

As to `OC(CNc1ccccc1)Cn1c2ccc(Cl)cc2c2cc(Cl)ccc21` (centres unmarked) [Compound 1], the “proneurogenic activity” value in data set [1] was “did not appear active”.

For `OC(CNc1ccccc1)Cn1c2ccc(Cl)cc2c2cc(Cl)ccc21` (centres unmarked) [Compound 17], the “proneurogenic activity” value in data set [1] is “little activity”.

With `COc1ccc(NCC(F)Cn2c3ccc(Br)cc3c3cc(Br)ccc32)cc1` (centres unmarked) [Compound 54], the “proneurogenic activity” value in data set [1] is “improved by fluorination”.

`CCOc1ccc(NCC(O)Cn2c3ccc(Br)cc3c3cc(Br)ccc32)cc1` (centres unmarked) [Compound 4-OEt]: the “proneurogenic activity” value in data set [1] is reported as “highly active”.

As for `CCOc1cccc(NCC(O)Cn2c3ccc(Br)cc3c3cc(Br)ccc32)c1` (centres unmarked) [Compound 21], in data set [1], the “proneurogenic activity” value is on record as “essentially abrogated activity”.

As for `OC(CNc1ccccc1)Cn1c2ccccc2c2ccccc21` (centres unmarked) [Compound 2], the “proneurogenic activity” value in [1] is reported as “did not appear active”.

In the case of `Cc1ccc2c(c1)c1c(n2CCc2ccc(C)nc2)CCN(C)C1` [dimebon, reference compound], the “proneurogenic activity” value in [1] is listed as “active in our neurogenesis assay, but substantially less so than P7C3”. The “Histamine H2 binding (% displacement @ 10 μM)” value on histamine H2 receptor turned out to be 99 % displacement.

`COc1cccc(NCC(O)Cn2c3ccc(Br)cc3c3cc(Br)ccc32)c1` (centres unmarked) [Compound 7]: the “proneurogenic activity” value in data set [1] is “well tolerated; also recorded: little effect on activity”. The “difference in activity between the two enantiomers” value in [1] (enantiomeric pairs tested, same enantiomer more active in all three cases) is recorded as “significant difference in activity”.

For the compound `OC(CNc1ccccc1)Cn1c2ccc(Br)cc2c2cc(Br)ccc21` (centres unmarked) [Compound P7C3], the “Half life in cell culture, Human hepatocytes” value in the data set with human hepatocytes was more than 4 h. Moreover, the “hERG binding (% displacement @ 10 μM)” value on hERG channel stood at 92 % displacement. For the same compound, in data set [2], the toxicity to mice result was “not toxic”. In addition, in the data set with mouse hepatocytes, the “Half life in cell culture, Mouse hepatocytes” value was more than 4 h. In addition, the “neurogenesis activity, oral dose 1 mg/kg” value in the data set with neurogenesis (oral dose 1 mg/kg) is recorded as “measurable activity”. In addition, the “neurogenesis activity, oral dose 5 mg/kg” value with neurogenesis (oral dose of 5 mg/kg) is given as “maximal neurogenesis activity”. Moreover, the “neurogenesis activity, 1 μM solution” value in data set [3] (1 μM solution infused ICV, 12 μL/day for 7 days) is reported as “maintains activity”. In addition, in data set [3] (10 μM ICV, 7 days, vehicle artificial CSF, similar number as FGF-2), the “number of BrdU+ cells relative to mice treated with vehicle alone” value is recorded as “approximately twice”. In addition, the “proliferation of neural precursor cells” value with neural precursor cells is “does not stimulate proliferation”. In addition, the cognitive capacity entry in [4] (as a function of terminal aging) is recorded as “preserved cognitive capacity”. In addition, in [4] (terminal aging), the “neurogenesis in the dentate gyrus” value is “enhanced neurogenesis in the dentate gyrus” and the neuron cell death entry was “impeded neuron cell death”. The “Histamine H2 binding, in words” value at histamine H2 receptor (10 μM drug) was “modest binding”. Also, the “Histamine H2 binding (% displacement @ 10 μM)” value at histamine H2 receptor is 63 % displacement. Moreover, the “structure and function of the dentate gyrus” value in data set [5] was “repair the structure and function of the dentate gyrus”. Also, the “AUC brain: AUC plasma ratio” value in data set [6] (po) is listed as 3.7. Moreover, the “oral availability, in words” value in data set [6] is listed as “orally available”. Further, the 50% growth inhibitory concentration (GI50) (as a rule, the concentration giving 50% growth inhibition) with HeLa cells amounted to 5.1 µM.

These data come from paper PMC3033481 (Journal of the American Chemical Society, 2011).
